Laboratory results as given in ChEMBL document CHEMBL3112393, “Structure-based design, synthesis and biological evaluation of diphenylmethylamine derivatives as novel Akt1 inhibitors” (Eur J Med Chem, 2014).
The source made the active and inactive calls. The rule behind the calls is not given here.

What was measured:
[1] = target: T1, RAC-alpha serine/threonine-protein kinase (Homo sapiens, UniProt P31749); assay: Inhibition of Akt1 in human OVCAR8 cells assessed as effect on total GSK3beta level at 1 uM by Western blotting analysis; format: cell-based; conditions: OVCAR-8
Method in brief: (§1)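 OVCAR-8 cells treated, washed with ice-cold PBS, lysed in buffer with NaF, β-glycerophosphate and PMSF. Lysate cleared at 13,000 rpm for 30 min at 4 °C, protein measured by Bradford. 40–80 of lysate protein run on SDS-PAGE and transferred to nitrocellulose. Blots probed with primary antibodies, then HRP secondaries, detected by ECL.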

[2] = target: Tyrosine-protein kinase JAK2 (Homo sapiens) (UniProt O60674); assay: Inhibition of JAK2 (unknown origin) at 0.8 ug/ml
[3] = target: Tyrosine-protein kinase SYK (Homo sapiens) (UniProt P43405); assay: Inhibition of SYK (unknown origin) at 0.8 ug/ml
[4] = target: Glycogen synthase kinase-3 beta (Homo sapiens) (UniProt P49841); assay: Inhibition of GSK3beta (unknown origin) at 0.8 ug/ml
[5] = target: T2, Inhibitor of nuclear factor kappa-B kinase subunit beta (Homo sapiens) (UniProt O14920); assay: Inhibition of IKKbeta (unknown origin) at 0.8 ug/ml
T2 sequence (whole entry): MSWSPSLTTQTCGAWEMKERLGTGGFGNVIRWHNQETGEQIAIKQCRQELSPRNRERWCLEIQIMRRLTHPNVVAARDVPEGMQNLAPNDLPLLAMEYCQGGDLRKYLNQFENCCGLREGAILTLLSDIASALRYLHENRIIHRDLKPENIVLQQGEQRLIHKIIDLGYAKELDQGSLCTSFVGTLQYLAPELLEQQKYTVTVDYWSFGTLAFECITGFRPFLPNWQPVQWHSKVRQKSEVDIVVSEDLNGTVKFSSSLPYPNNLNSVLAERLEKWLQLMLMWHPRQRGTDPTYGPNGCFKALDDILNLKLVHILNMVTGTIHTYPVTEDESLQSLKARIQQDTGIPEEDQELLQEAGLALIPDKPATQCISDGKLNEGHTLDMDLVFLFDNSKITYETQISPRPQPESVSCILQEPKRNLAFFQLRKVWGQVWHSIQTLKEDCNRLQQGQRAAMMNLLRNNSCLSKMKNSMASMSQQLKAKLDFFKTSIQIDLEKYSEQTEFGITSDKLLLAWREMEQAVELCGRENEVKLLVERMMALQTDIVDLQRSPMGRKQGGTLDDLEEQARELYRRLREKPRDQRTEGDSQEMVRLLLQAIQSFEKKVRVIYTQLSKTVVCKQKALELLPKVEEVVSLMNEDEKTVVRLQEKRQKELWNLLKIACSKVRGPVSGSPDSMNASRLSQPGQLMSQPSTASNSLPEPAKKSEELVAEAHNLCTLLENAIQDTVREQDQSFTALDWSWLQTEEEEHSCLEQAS

Homo sapiens = species on record: Homo sapiens; assay: Inhibition of Drak (unknown origin) at 0.8 ug/ml
[6] = target: T3, Serine/threonine-protein kinase B-raf (Homo sapiens, UniProt P15056); assay: Inhibition of BRAF1 (unknown origin)
[7] = target: T4, Aurora kinase A (Homo sapiens) (UniProt O14965); assay: Inhibition of Aurora A (unknown origin) at 0.8 ug/ml
T4 sequence (whole entry): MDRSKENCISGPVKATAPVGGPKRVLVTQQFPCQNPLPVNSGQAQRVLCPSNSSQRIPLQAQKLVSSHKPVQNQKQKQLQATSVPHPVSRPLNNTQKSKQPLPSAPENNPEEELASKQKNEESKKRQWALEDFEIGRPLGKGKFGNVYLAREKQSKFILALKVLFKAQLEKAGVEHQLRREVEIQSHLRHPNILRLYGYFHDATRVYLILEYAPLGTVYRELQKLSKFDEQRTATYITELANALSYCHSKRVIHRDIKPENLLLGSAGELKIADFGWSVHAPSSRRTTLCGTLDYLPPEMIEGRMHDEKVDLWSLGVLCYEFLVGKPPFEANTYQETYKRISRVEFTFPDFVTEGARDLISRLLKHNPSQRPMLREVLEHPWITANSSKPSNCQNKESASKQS

[8] = target: T1, RAC-alpha serine/threonine-protein kinase; assay: Inhibition of Akt1 in human OVCAR8 cells assessed as GSK3beta phosphorylation at 1 uM by Western blotting analysis; format: cell-based; conditions: OVCAR-8; method in brief: as §1
[9] = target: T1, RAC-alpha serine/threonine-protein kinase; assay: Inhibition of Akt1-mediated phosphorylation at Ser473 in human OVCAR8 cells at 1 uM by Western blotting analysis; format: cell-based; conditions: OVCAR-8; method in brief: as §1
OVCAR-8 [10] = assay: Induction of apoptosis in human OVCAR8 cells assessed as accumulation at sub-G1 phase at 20 uM after 48 hrs by annexin V-FITC/propidium iodide staining-based FACS flow cytometric analysis (reference value: 1.2%); format: functional
Method in brief: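 OVCAR-8 cells (5 × 10⁴ cells/ml, 5 ml) grown in 25 cm² flasks, treated with vehicle or compound for 48 h. Cells harvested, washed twice with ice-cold PBS, stained with annexin V-FITC/propidium iodide, analysed by flow cytometry.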

HCT-116 = assay: Antiproliferative activity against human HCT116 cells after 72 hrs by MTT assay; format: functional, cell-based; conditions: HCT-116, 72 h
Method in brief: (§2)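 MTT assay: cells seeded at 4000 per well, attached overnight, exposed to compound over 1.0–100.0 range for 72 h. MTT then added, 4 h more at 37 °C. Formazan dissolved in DMSO, absorbance at 570 nm. Triplicate wells in three independent experiments. IC50 from dose-effect analysis.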

HL-60 = assay: Antiproliferative activity against human HL60 cells after 72 hrs by MTT assay; format: functional, cell-based; conditions: HL-60, 72 h; method in brief: as §2
OVCAR-8 [11] = assay: Antiproliferative activity against human OVCAR8 cells after 72 hrs by MTT assay; format: functional, cell-based; conditions: OVCAR-8, 72 h; method in brief: as §2
[12] = target: T1, RAC-alpha serine/threonine-protein kinase; assay: Inhibition of Akt1 (unknown origin) using ATP/eNOS as substrate preincubated for 5 mins followed by substrate addition measured after 30 mins by fluorescence polarization assay
[13] = target: T1, RAC-alpha serine/threonine-protein kinase; assay: Inhibition of Akt1 (unknown origin) using ATP/eNOS as substrate at 10 uM preincubated for 5 mins followed by substrate addition measured after 30 mins by fluorescence polarization assay
Method in brief: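 Competitive fluorescence polarization kinase assay. 4 ng Akt1 in 2.5× kinase buffer (62.5 mM Tris-HCl pH 7.5, 25 mM MgCl₂, 12.5 mM β-glycerophosphate, 0.25 mM Na₃VO₄, 5 mM DTT) preincubated with DMSO vehicle or compound for 5 min at room temperature. ATP/eNOS substrate cocktail then added. Reaction stopped with 50 mM EDTA (pH 8.0), activity read per kit instructions. Single-point inhibition measured at 10.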

[14] = Inhibition of Drak (unknown origin); design: species or system Homo sapiens
[15] = target: T3, Serine/threonine-protein kinase B-raf

T1 sequence (P31749 whole entry): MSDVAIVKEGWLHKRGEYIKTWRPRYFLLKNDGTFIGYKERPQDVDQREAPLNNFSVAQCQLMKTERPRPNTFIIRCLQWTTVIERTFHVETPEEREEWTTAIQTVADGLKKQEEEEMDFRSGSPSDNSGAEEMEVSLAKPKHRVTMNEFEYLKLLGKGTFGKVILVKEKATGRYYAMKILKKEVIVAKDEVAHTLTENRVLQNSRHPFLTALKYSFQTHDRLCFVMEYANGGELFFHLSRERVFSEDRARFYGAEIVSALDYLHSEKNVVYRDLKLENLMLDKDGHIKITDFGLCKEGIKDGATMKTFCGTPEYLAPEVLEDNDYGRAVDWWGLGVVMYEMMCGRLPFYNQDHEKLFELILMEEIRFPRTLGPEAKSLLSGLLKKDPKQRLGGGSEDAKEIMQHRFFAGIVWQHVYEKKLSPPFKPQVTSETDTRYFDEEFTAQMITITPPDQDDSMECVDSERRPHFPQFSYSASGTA
T3 sequence (P15056 whole entry): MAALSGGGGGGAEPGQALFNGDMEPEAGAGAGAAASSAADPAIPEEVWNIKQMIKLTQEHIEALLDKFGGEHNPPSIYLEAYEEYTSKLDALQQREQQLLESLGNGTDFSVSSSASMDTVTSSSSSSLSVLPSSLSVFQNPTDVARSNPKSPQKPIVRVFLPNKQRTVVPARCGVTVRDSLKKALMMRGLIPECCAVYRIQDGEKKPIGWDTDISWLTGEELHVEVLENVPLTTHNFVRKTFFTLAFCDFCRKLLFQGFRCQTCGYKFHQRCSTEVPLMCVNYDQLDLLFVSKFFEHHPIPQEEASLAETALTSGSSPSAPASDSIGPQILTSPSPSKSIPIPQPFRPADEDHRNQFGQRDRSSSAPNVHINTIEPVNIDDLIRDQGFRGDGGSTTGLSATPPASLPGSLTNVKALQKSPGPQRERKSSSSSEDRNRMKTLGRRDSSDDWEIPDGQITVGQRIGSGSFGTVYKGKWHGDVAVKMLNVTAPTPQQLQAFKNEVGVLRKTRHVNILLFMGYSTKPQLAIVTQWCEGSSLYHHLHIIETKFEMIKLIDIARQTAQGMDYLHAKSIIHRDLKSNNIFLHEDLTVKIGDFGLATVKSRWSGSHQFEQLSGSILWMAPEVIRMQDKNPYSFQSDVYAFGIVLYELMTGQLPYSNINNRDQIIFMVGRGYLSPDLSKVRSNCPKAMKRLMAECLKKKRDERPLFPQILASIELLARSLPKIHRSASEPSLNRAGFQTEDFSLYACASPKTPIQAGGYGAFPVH
Tyrosine-protein kinase JAK2 (Homo sapiens), sequence (O60674 whole entry): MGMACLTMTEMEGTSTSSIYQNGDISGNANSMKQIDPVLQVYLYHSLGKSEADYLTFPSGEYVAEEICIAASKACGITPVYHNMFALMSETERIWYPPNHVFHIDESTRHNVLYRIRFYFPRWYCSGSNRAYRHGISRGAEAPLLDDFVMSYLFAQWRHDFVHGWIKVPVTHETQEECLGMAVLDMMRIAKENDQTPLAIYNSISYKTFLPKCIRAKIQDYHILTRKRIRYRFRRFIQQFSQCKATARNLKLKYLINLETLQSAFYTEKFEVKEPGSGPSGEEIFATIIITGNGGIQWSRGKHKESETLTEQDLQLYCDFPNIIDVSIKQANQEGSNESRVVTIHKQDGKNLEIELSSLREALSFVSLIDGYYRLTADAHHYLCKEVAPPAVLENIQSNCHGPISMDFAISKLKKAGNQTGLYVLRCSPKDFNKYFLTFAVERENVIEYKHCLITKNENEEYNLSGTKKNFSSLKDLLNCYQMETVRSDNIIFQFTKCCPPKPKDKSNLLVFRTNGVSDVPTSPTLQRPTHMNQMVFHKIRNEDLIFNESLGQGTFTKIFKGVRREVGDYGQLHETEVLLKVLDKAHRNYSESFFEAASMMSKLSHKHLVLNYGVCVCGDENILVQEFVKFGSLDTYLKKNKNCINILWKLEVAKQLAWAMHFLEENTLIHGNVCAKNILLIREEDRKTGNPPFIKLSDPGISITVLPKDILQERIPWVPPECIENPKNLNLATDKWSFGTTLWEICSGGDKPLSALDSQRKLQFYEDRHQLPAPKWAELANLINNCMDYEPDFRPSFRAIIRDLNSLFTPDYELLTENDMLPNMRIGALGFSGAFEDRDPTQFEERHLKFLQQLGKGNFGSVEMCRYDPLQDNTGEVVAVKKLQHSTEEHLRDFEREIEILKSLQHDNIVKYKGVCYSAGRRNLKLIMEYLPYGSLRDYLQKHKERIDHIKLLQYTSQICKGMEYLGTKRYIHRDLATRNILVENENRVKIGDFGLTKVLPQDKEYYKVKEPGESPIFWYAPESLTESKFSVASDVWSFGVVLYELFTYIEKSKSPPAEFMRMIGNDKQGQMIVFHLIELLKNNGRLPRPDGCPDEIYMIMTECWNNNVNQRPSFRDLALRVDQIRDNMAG
Glycogen synthase kinase-3 beta (Homo sapiens), sequence (P49841 whole entry, looked up): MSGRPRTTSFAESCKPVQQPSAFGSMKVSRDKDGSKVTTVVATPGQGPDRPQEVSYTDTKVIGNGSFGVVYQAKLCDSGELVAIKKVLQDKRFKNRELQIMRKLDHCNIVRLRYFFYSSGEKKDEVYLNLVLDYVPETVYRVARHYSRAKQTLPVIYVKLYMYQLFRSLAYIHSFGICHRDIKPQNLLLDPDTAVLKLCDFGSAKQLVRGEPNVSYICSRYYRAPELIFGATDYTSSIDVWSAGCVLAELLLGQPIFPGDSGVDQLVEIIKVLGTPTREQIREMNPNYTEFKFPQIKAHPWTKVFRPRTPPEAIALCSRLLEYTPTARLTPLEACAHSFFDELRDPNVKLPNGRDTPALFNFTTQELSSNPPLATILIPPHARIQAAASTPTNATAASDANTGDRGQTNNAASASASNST

SMILES	IC50 (HCT-116)	IC50 (HL-60)	IC50 (OVCAR-8 [11])	IC50 [12]	further results
CC(C)(C)NC(c1ccc(Cl)cc1)c1ccc(-c2cn[nH]c2)cc1 (stereo unspecified)	8.9 µM	5.3 µM	8.1 µM	38 nM	inhibition [1]: inactive; inhibition [2]: 19.5%; inhibition [3]: 0.98%; inhibition [4]: 7.2%; inhibition [5]: 1.8%; inhibition (Homo sapiens): 12%; IC50 [6]: 880 nM; inhibition [7]: 28.3%; inhibition [8]: Active; inhibition [9]: Active; Activity (OVCAR-8 [10]): 66.8%
CC(C)NC(c1ccc(Cl)cc1)c1ccc(-c2cn[nH]c2)cc1 (stereo unspecified)	11.6 µM	10.7 µM	12.2 µM	370 nM	
CC(C)CNC(c1ccc(Cl)cc1)c1ccc(-c2cccnc2)cc1 (stereo unspecified)					inhibition [13]: 10%
Clc1ccc(C(Nc2ccccc2)c2ccc(-c3cn[nH]c3)cc2)cc1 (stereo unspecified)					inhibition [13]: 29%
Clc1ccc(C(NC2CCCCC2)c2ccc(-c3cccnc3)cc2)cc1 (stereo unspecified)					inhibition [13]: 20%
OCCNC(c1ccc(Cl)cc1)c1ccc(-c2cn[nH]c2)cc1 (stereo unspecified)	27.6 µM		34.7 µM	650 nM	
CC(C)(C)NC(c1ccc(Cl)cc1)c1ccc(-c2ccncc2)cc1 (stereo unspecified)	14.4 µM	3.9 µM	16.1 µM	170 nM	
Clc1ccc(C(NC2CCCCC2)c2ccc(-c3ncnc4[nH]cnc34)cc2)cc1 (stereo unspecified)	14.4 µM	11 µM	8.6 µM	640 nM	
CC(C)CNC(c1ccc(Cl)cc1)c1ccc(-c2ccncc2)cc1 (stereo unspecified)	15.5 µM	3.3 µM	16.3 µM	1430 nM	
Clc1ccc(C(Nc2ccccc2)c2ccc(-c3ccncc3)cc2)cc1 (stereo unspecified)					inhibition [13]: 26%
CN[C@@H]1C[C@H]2O[C@@](C)([C@@H]1OC)n1c3ccccc3c3c4c(c5c6ccccc6n2c5c31)C(=O)NC4 [STAUROSPORINE]					IC50 [14]: 26 nM; IC50 [15]: 0.015 µM
Clc1ccc(C(NCc2ccccc2)c2ccc(-c3ccncc3)cc2)cc1 (stereo unspecified)	16.3 µM	12.5 µM	18.5 µM	1250 nM	
Clc1ccc(C(NCc2ccccc2)c2ccc(-c3cn[nH]c3)cc2)cc1 (stereo unspecified)	8.3 µM	5.3 µM	11.9 µM	1320 nM	
Clc1ccc(C(NC2CCCCC2)c2ccc(-c3ccncc3)cc2)cc1 (stereo unspecified)	12.4 µM	3.2 µM	15.6 µM	1260 nM	
CC(C)(C)NC(c1ccc(Cl)cc1)c1ccc(-c2cccnc2)cc1 (stereo unspecified)					inhibition [13]: 19%
Clc1ccc(C(NC2CC2)c2ccc(-c3cn[nH]c3)cc2)cc1 (stereo unspecified)	15.6 µM	7.8 µM	7.9 µM	480 nM	
CC(C)NC(c1ccc(Cl)cc1)c1ccc(-c2ncnc3nc[nH]c23)cc1 (stereo unspecified)	8.5 µM	13.2 µM	17 µM	160 nM	
NCCNC(c1ccc(Cl)cc1)c1ccc(-c2cn[nH]c2)cc1 (stereo unspecified)	10.7 µM		11.1 µM	820 nM	
Clc1ccc(C(NC2CC2)c2ccc(-c3ncnc4[nH]cnc34)cc2)cc1 (stereo unspecified)	13.4 µM	11.9 µM	30.6 µM	470 nM	
Clc1ccc(C(NCc2ccccc2)c2ccc(-c3ncnc4[nH]cnc34)cc2)cc1 (stereo unspecified)	16.2 µM	12.1 µM	12.5 µM	740 nM	
CC(C)CNC(c1ccc(Cl)cc1)c1ccc(-c2cn[nH]c2)cc1 (stereo unspecified)	14.1 µM	5.4 µM	8.1 µM	900 nM	
Clc1ccc(C(NC2CCCCC2)c2ccc(-c3cn[nH]c3)cc2)cc1 (stereo unspecified)	26.8 µM	2.1 µM	5.5 µM	1100 nM	
CC(C)NC(c1ccc(Cl)cc1)c1ccc(-c2ccncc2)cc1 (stereo unspecified)	17.3 µM	13.9 µM	22.8 µM	220 nM	
O=S(=O)(NCCNC/C=C/c1ccc(Br)cc1)c1cccc2cnccc12	15.7 µM	11.4 µM	10.5 µM		
CC(C)CNC(c1ccc(Cl)cc1)c1ccc(-c2ncnc3nc[nH]c23)cc1 (stereo unspecified)	7.7 µM	5.3 µM	9.9 µM	740 nM	
